Active and inactive are the calls of the source. The rule behind the calls is not given here.
Tests used:
[1] = Cytotoxicity against HEK293 cells by WST-1 assay; assay type: cell-based; conditions: human
Method in brief: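 HEK293 cells, poly-Lys-coated wells (1 × 10^4 cells/well), grown 16–20 h, then exposed to compounds in DMEM/5% FBS (0.1% DMSO final) for 20–22 h. WST-1 added, 2 h, A405 read. Viability = treated/vehicle absorbance after background (no-cell wells) subtraction; CC50 derived from dose curves.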

[2] = tested on: Rhodopsin (Homo sapiens), P08100 [P23H]; assay: Induction of subcellular localization of HA-tagged human rhodopsin P23H mutant on HEK293 cell surface by immunofluorescence microscopy; assay type: cell-based
HEK293 = assay: Upregulation of HA-tagged rhodopsin P23H expression in HEK293 cell surface by ELISA; assay type: functional, cell-based; conditions: Homo sapiens
Method in brief: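 HEK293 in poly-lysine-coated wells transfected with HA-tagged human P23H rhodopsin; 2–3 h later compounds in DMEM/5% FBS (0.1% DMSO final) for 20 h. Non-permeabilized cells fixed, blocked, HRP-anti-HA 1.5 h rt, chemiluminescent readout. Background-subtracted signal expressed relative to untreated cells (=1.0); ≥2 independent experiments (n >4).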

Activity [2]	SMILES	CC50 [1] [µM]	Activity (HEK293)
–	CC(C)(C)c1ccc(C(=O)OCc2ccc(C=O)cc2)cc1	63	–
–	NC(=O)c1ccc(COC(=O)c2cc(C(F)(F)F)cc(C(F)(F)F)c2)cc1	> 100	–
–	CC(C)(C)c1cc(C(=O)OCc2ccc(C=O)cc2)cc(C(C)(C)C)c1	34	–
–	CC1(C)CCC(C)(C)c2cc(C(=O)NCc3ccc(C=O)cc3)ccc21	49	–
–	O=C(O)c1ccc(COC(=O)c2cc(C(F)(F)F)cc(C(F)(F)F)c2)cc1	> 100	–
–	O=C(OCc1ccc(B(O)O)cc1)c1cc(C(F)(F)F)cc(C(F)(F)F)c1	49	–
–	O=Cc1ccc(COC(=O)c2ccc3c(c2)CCCC3)cc1	> 100	–
Active	CC1=C(/C=C/C(C)=C/C=C\C(C)=C\C=O)C(C)(C)CCC1 [RHODOPSIN]	23	Dose-dependent effect
Active	CC1=C(/C=C/C(C)=C\C=C\C(C)=C\C=O)C(C)(C)CCC1 [ISO RHODOPSIN]	28	Dose-dependent effect
–	CC1(C)CCC(C)(C)c2cc(C(=O)OCc3ccc(C=O)cc3)ccc21	48	–
–	CC(C)(C)c1cccc(C(=O)OCc2ccc(C=O)cc2)c1	73	–
–	O=Cc1ccc(COC(=O)c2cc(C(F)(F)F)cc(C(F)(F)F)c2)cc1	> 100	–

From ChEMBL document CHEMBL1250529, “Retinobenzaldehydes as proper-trafficking inducers of folding-defective P23H rhodopsin mutant responsible for retinitis pigmentosa” (Bioorg Med Chem, 2010)
